The record followed here is ChEMBL document CHEMBL4513216, “Probing the Open Global Health Chemical Diversity Library for Multistage-Active Starting Points for Next-Generation Antimalarials” (ACS Infect Dis, 2020).

The series can be described thus: Toxicity liver stage against HepG2, at 10uM. The series is classed as cell-based. Set-up: test concentration 10 uM, cell line HepG2-A16-CD81EGFP. As to conditions: human, HepG2-A16-CD81EGFP cells; read-out: INHIBITION
The procedure, abridged:
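Uninfected HepG2-A16-CD81EGFP cells, 3 × 10^3 per well, 1536-well, plated on prespotted compound at 10 μM final, parasite-free screening media added to match infected plates; puromycin 10 μM positive, DMSO 0.5% negative; run in parallel with 48 h PbLuc assay at 37 °C, 5% CO2; viability by CellTiter-Glo luminescence, normalized to controls.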
Consider `CCOC(=O)Cn1ccc(O)c(Cc2ccc(Cl)cc2Cl)c1=O`, for which the cytotoxicity at 10 µM worked out at 4.19%.
The same measure for `COc1ccc2oc(C(C)NC(=O)NC3CCN(C)CC3)c(C)c2c1` (configuration not stated): 2.62%; for `CS(=O)(=O)N1CCCC12CCCN(c1nccs1)C2` (configuration not stated): 4.92%.
As to `Cc1noc([C@]23COC[C@H]2CN(S(=O)(=O)C2CC2)C3)n1`, the cytotoxicity at 10 µM came out at 8.1%.
For the compound `CNC(=O)c1nc2c(s1)CCN(C(=O)c1ccccc1)CC2`, the cytotoxicity at 10 µM is 11.1%.
The same measure for `COCCNC(=O)Cn1c(-c2ccc(Cl)cc2)nc(C)c(CCO)c1=O`: -13.1%.
On to `CCc1cnc2c(c1NCc1ccncc1)c(=O)n(C)c(=O)n2C`, for which the cytotoxicity at 10 µM was -12.1%.
With `Cc1ccc(N2CCN(C(=O)COc3ccccc3)CC2)nn1`, the cytotoxicity at 10 µM was -14.6%.
`COCC1CN(Cc2cc(C)on2)Cc2cn(C)nc21` (configuration not stated): the cytotoxicity at 10 µM is -6.07%.
As for `O=c1c2c(ncn1CCCO)nc1n2CCC1`, the cytotoxicity at 10 µM is -3.89%.
For `CC1(C)CC(=O)N(CC(=O)Nc2ccon2)c2ccccc21`, the cytotoxicity at 10 µM was -3.43%.
The same measure for `COCC(=O)N1CCCC1(C(=O)N(C)C)c1cnccn1` (configuration not stated): 3.96%.
Under `COCCC(=O)NCCc1nc(N(C)C)ncc1-c1ccncc1` stands 1.68%; under `COc1ccc(CN(C)[C@@H]2CN(S(=O)(=O)C(C)C)C[C@H]2O)cc1`, 0.465%; under `COc1ccc2c(c1)C(=O)NC1(CC2)CCN(Cc2cccnc2)C1` (configuration not stated), 0.295%.
As for `COc1ccccc1N1CCC(NCc2c(C)noc2C)C1` (configuration not stated), the cytotoxicity at 10 µM was 1.81%.
For `COc1ccc(F)cc1Cn1nc(C(N)=O)ccc1=O`, the cytotoxicity at 10 µM was -2.52%.
`CC(C)Cn1ccnc1CNC(=O)NC(C)(C)c1nccs1`: the cytotoxicity at 10 µM was -5.66%.
Turning to `CC(NCCn1cccn1)c1ccccc1Cl` (configuration not stated), the cytotoxicity at 10 µM was -5.03%.
For the compound `CCCC(C)CS(=O)(=O)NCc1cccnc1OC` (configuration not stated), the cytotoxicity at 10 µM was -18%.
Under `CNC(=O)NCCc1csc2ccccc12` stands 2.22%; under `Cc1noc(C(C)Nc2ccc3oc(C)nc3c2)n1` (configuration not stated), 1.81%; under `COC(=O)c1ccc2c(c1)CCCN2S(=O)(=O)c1cn(C)c(C)n1`, 3.94%.
Consider `Cc1cc(NC(=O)NCc2ccncc2)ccc1OC(C)C`, for which the cytotoxicity at 10 µM is -8.36%.
Regarding `Cc1oc(CNC(=O)Cc2ccc3ccccc3c2)cc1C(=O)O`, the cytotoxicity at 10 µM was determined as 3.63%.
With `CC(C#N)(NC(=O)c1ccc(C#N)cc1)C1CC1` (configuration not stated), the cytotoxicity at 10 µM was -3.67%.
Regarding `Cn1c(NCCN2CCCCCC2)c(C#N)c(=O)n(C)c1=O`, the cytotoxicity at 10 µM was determined as 0.0687%.
Turning to `CCc1ncc2c(n1)CN(Cc1cccc3c1OCCO3)CC2`, the cytotoxicity at 10 µM was -8.42%.
Consider `Cc1ccc(NS(=O)(=O)c2c[nH]c3ncccc23)nc1`, for which the cytotoxicity at 10 µM came out at 6.43%.
As to `Cc1cc(NS(=O)(=O)c2c[nH]c3ncccc23)no1`, the cytotoxicity at 10 µM is -1.69%.
As to `CN(C(=O)[C@H]1CSCN1C(=O)OC(C)(C)C)C1CC1`, the cytotoxicity at 10 µM is 15.4%.
As for `Cc1cn2c(n1)CCC(NC(=O)CCOc1ccccc1F)C2` (configuration not stated), the cytotoxicity at 10 µM is 5.27%.
Turning to `Cc1nc(C)n(CC2CCCN(Cc3nnc(C4CC4)o3)C2)n1` (configuration not stated), the cytotoxicity at 10 µM is -12.9%.
Regarding `COc1ccccc1C(=O)N1CCCC1c1nncn1CC(C)C` (configuration not stated), the cytotoxicity at 10 µM is -2.96%.
As for `Cc1oc2nc[nH]c(=O)c2c1C(=O)N1CCCC(n2cccn2)C1` (configuration not stated), the cytotoxicity at 10 µM was -0.513%.
With `O=C(C1CCCOC1)N1CCCCc2ccccc21` (configuration not stated), the cytotoxicity at 10 µM was -5.51%.
Under `CSc1nc(C2CC2)nc(C)c1C(=O)NCc1ccco1` stands 5.25%; under `CCC(CC)(CNC(=O)NC1CCCC1(C)C)S(C)(=O)=O` (configuration not stated), 9.18%.
For the compound `COCCN1CCC(NCc2c(C(C)C)nn(C)c2N(C)C)CC1`, the cytotoxicity at 10 µM is 11.6%.
In the case of `c1ccc(OCc2nc(CNCCn3cccn3)cs2)cc1`, the cytotoxicity at 10 µM came to 7.53%.
`CCN(Cc1ccoc1)C(=O)NC1CCN(C(=O)OC(C)(C)C)C1` (configuration not stated): the cytotoxicity at 10 µM was 3.65%.
The same measure for `NC(=O)N1CCCN(CCc2nc(-c3cccc(Cl)c3)no2)CC1`: 14.8%.
`CS(=O)(=O)c1nnc(NC(=O)CCc2cccs2)[nH]1`: the cytotoxicity at 10 µM amounted to 8.91%.
On to `Cc1cnn(Cc2cc(F)ccc2F)c1NC(=O)C1COCCO1` (configuration not stated), for which the cytotoxicity at 10 µM was 21.5%.
Turning to `CN(C)C(=O)CN(C)C(=O)c1cnc(Cc2ccc(F)cc2)s1`, the cytotoxicity at 10 µM amounted to 8.66%.
With `COc1cccc(CN(C)C(=O)Nc2ccc3c(c2)OCCO3)c1`, the cytotoxicity at 10 µM is -0.627%.
The same measure for `Cc1csc(N2CCN(Cc3ccccn3)CC2C)n1` (configuration not stated): -8.84%.
The same measure for `Cc1cc(C)n(CC2CCCN2C(=O)c2ccc3[nH]nnc3c2)n1` (configuration not stated): -13.1%; for `Cc1cccc(NC(=O)N2CC(C(=O)NC(C)C)C3(CCOCC3)C2)c1` (configuration not stated): -75%.
Under `Cc1nc2c(c(N(C)C)n1)CCN(C(=O)c1ccc(N)nc1)C2` stands -8.26%.
`Cc1ccccc1C(C(=O)N(Cc1cnn(C)c1)CC(C)C)N(C)C` (configuration not stated): the cytotoxicity at 10 µM is 2.66%.
Turning to `CC(C)(CN1C[C@H](Nc2ncccn2)[C@@H](C2CC2)C1)N1CCOCC1`, the cytotoxicity at 10 µM is 5.41%.
Under `CCC[C@H]1CN(C(=O)c2ccc3[nH]c(CO)nc3c2)C[C@@H]1N` stands 3.96%; under `O=C(O)CC[C@@H]1CN(c2ncccc2F)CC[C@@H]1N1CCOCC1`, -9.11%.
The same measure for `O=C(c1ccoc1)N1CCCN(C(=O)c2ccc(C3CCCN3)s2)CC1` (configuration not stated): 1.27%; for `CC(Nc1ncnc2c1CCNCC2)c1nc2c(s1)CCCC2` (configuration not stated): 1.28%; for `O=C(CCc1cc(Cl)no1)N1CCCCC1CCN1CCOCC1` (configuration not stated): -9.97%.
Under `Clc1ccccc1OC1CN(CC2CCOC2)C1` (configuration not stated) stands -0.745%; under `Cc1nc2c(c(=O)n1C)CN(C(=O)C1CCCN(CC(N)=O)C1)C2` (configuration not stated), -6%; under `Cc1ncsc1CCN(C)C(=O)c1ncccc1O`, -5.43%.
Take `COc1ccc(F)c(-c2ccnc(N)c2)c1`: the cytotoxicity at 10 µM stood at 8.52%.
Take `O=C(O)CC1COCCN1Cc1ccccc1OCCc1ccccc1` (configuration not stated): the cytotoxicity at 10 µM was 2.4%.
Under `O=C(CCCc1cn[nH]c1)N1C[C@@H](CN2CCOCC2)[C@@H](CO)C1` stands -15.8%.
In the case of `Cc1ccc(-n2ncc(C(=O)N3CCCC3c3cnn(C)c3)c2C)cc1` (configuration not stated), the cytotoxicity at 10 µM is -7.79%.
Regarding `CC(C)CC(=O)NS(=O)(=O)c1ccc(C#N)cc1C(F)(F)F`, the cytotoxicity at 10 µM is -8.64%.
With `CC(C(=O)Nc1ccc(N2CCCCC2)nc1)n1ccnc1` (configuration not stated), the cytotoxicity at 10 µM is -29.8%.
As for `CN(C)c1ccc(C(=O)N2CCN(c3cnccn3)CC2)cn1`, the cytotoxicity at 10 µM was -4.98%.
Turning to `O=C(NCCNc1ncccn1)C1CC(=O)N(Cc2ccco2)C1` (configuration not stated), the cytotoxicity at 10 µM is -8.78%.
Turning to `O=C(NCCCn1nc2ccccn2c1=O)Nc1ccccc1`, the cytotoxicity at 10 µM was -13.6%.
As to `Cn1nc2c(cc1=O)CN(Cc1coc(-c3ccccc3)n1)CC2`, the cytotoxicity at 10 µM was -4.5%.
With `CC(C)n1cnnc1C1CCCN(C(=O)COCc2ccccc2)C1` (configuration not stated), the cytotoxicity at 10 µM was -20.3%.
Consider `C1CC(c2noc(C3CC3)n2)N(Cc2nc(C3CC3)no2)C1` (configuration not stated), for which the cytotoxicity at 10 µM is -12.8%.
With `Cc1nn(C)c(C)c1C1COCCN1C(=O)c1cnc(N)c(Cl)c1` (configuration not stated), the cytotoxicity at 10 µM was -8.21%.
Consider `Nc1cc2c(nn1)CCN(C(=O)CC1CCCC1)C2`, for which the cytotoxicity at 10 µM is -6.31%.
Under `CC(NC(=O)c1cccs1)C(=O)NCc1cccnc1N1CCCCC1` (configuration not stated) stands -8.57%; under `c1ccc(CN2CCCn3nnc(Cn4cccc4)c3C2)nc1`, 8.37%.
For `CC(C)NC(=O)[C@@H]1CCO[C@@H]2CCN(c3ncccn3)C[C@@H]21`, the cytotoxicity at 10 µM came to 7.92%.
Regarding `CN1CC(=O)N(c2ccsc2)CC12CCN(C(=O)Nc1ccccc1)C2` (configuration not stated), the cytotoxicity at 10 µM is -78.7%.
Regarding `c1csc(CN2CCc3onc(Cn4cccc4)c3C2)c1`, the cytotoxicity at 10 µM was found to be 6.59%.
As for `COc1cccc(CN2CCc3nc(C(N)=O)sc3CC2)c1`, the cytotoxicity at 10 µM was -3.79%.
Regarding `CC1c2ncc(Cn3cncn3)n2CCN1C1CCOCC1` (configuration not stated), the cytotoxicity at 10 µM worked out at 4.28%.
With `COCCN1CCO[C@@H]2CN(Cc3ccccc3OC)C[C@@H]2C1`, the cytotoxicity at 10 µM is -2.48%.
For the compound `O=C(O)CN1CCC(C(F)(F)F)CC1`, the cytotoxicity at 10 µM stood at 17.2%.
The same measure for `CN(C)C(=O)N1CC[C@H]2[C@H]1CCN2c1nncs1`: -1.19%.
Under `CN(C)[C@@H]1CCN(CC2CC2)[C@H]1Cc1cnn(C)c1` stands -76.9%; under `CCN1CCOCC12CCN(c1ccc(C#N)cc1)CC2`, -6.93%; under `O=S(=O)(c1ccc(F)cc1)N1CC[C@H]2[C@H]1CCN2c1ncccn1`, -2.85%.
Take `Cc1cnc(N2CCN(C)c3ncccc3C2)nc1`: the cytotoxicity at 10 µM is -5.86%.
As for `O=C(c1c[nH]cn1)N1CCC(F)(F)C2(CCN(c3ncccn3)C2)C1` (configuration not stated), the cytotoxicity at 10 µM turned out to be 9.76%.
As to `O=C(c1ccco1)N1CCCC2(CN(Cc3cccs3)CCO2)C1` (configuration not stated), the cytotoxicity at 10 µM is -2.3%.
Turning to `CNC(=O)CNC1CC2(CCN(c3ncccn3)CC2)c2ccccc21` (configuration not stated), the cytotoxicity at 10 µM came out at 4.68%.
Turning to `CCOCC(=O)N1Cc2[nH]nc(COCC3CC3)c2C1`, the cytotoxicity at 10 µM amounted to 9.29%.
On to `O=C1CCCC2=C1C(c1ccccc1Cl)C1C(=O)NN=C1N2` (configuration not stated), for which the cytotoxicity at 10 µM was -11.6%.
With `CCCc1cc(N2CCC(NC3CCC(O)CC3)CC2)nc(C)n1` (configuration not stated), the cytotoxicity at 10 µM was -4.35%.
`CC(C)c1cc(C(=O)N2C[C@@H]3CC[C@H]2CN(Cc2cccnc2)C3)no1`: the cytotoxicity at 10 µM worked out at 2.55%.
In the case of `COc1cc(N2C[C@H]3CC[C@@H](C2)N(CC2CCC2)C3=O)ncn1`, the cytotoxicity at 10 µM is -1.15%.
Consider `CC(C)CN1C[C@@H]2C[C@H](C(=O)Nc3cccnc3)[C@H](C1)O2`, for which the cytotoxicity at 10 µM turned out to be 7.8%.
